# Screening data (PubChem BioAssay)
# M5 ag = human M5 muscarinic receptor agonists, primary screen, CHO-K1 cells, Fluo-8 calcium fluorescence; Muscarinic acetylcholine receptor M5 (Homo sapiens), P08912; CHO-K1 hM5 cells; 0% DMSO wells, 100% maximal acetylcholine response; activation, % at 3 µM; hit rate 0.19% among 360,000;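 active means activation above the run's mean over test compounds plus 3 SD, cut at about 23% in these data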;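 further: signal is peak over basal fluorescence ratio across the kinetic read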
# Target sequence (P08912 whole entry, looked up): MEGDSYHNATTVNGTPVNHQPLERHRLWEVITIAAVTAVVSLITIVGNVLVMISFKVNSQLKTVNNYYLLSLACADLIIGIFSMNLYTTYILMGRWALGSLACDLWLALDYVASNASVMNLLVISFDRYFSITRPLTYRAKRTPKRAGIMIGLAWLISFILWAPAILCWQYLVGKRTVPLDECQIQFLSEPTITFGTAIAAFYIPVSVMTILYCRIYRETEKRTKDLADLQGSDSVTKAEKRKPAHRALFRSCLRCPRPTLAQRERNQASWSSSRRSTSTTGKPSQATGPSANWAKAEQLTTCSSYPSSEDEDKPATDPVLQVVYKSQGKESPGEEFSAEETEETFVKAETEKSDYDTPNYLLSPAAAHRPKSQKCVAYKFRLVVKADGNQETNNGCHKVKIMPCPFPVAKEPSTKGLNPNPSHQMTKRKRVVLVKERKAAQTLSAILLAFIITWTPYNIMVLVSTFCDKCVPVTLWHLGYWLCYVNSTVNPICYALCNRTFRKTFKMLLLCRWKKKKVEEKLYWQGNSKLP
# M4 antag = human M4 muscarinic receptor antagonists, primary screen, CHO cells, Fluo-8 calcium fluorescence. Muscarinic acetylcholine receptor M4 (Homo sapiens), P08173. CHO-hM4 cells, ACh EC80. inhibition, % at 3 µM. hit rate 0.73% among 360,000. AID 624125, 2012;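 active means inhibition above its plate's cutoff, the mean inhibition of sample wells plus 3 SD, cut at about 27% in these data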;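 further: 0% = acetylcholine EC80 with DMSO and 100% = DMSO without agonist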
# CHRM5 antagonist = human M5 muscarinic receptor antagonists, primary screen, CHO cells, Fluo-8 calcium fluorescence. inhibition, % at 3 µM. CHO-hM5 cells, ACh EC80. hit rate 0.59% among 360,000;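 active means inhibition above a per-plate cutoff, the mean of that plate's test compounds plus 3 SD, cut at about 27% in these data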;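 further: 0% = acetylcholine EC80 with DMSO and 100% = DMSO without agonist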
# CHRM5 PAM = human M5 muscarinic receptor positive allosteric modulators, primary screen, CHO-K1 cells, Fluo-8 calcium fluorescence; Muscarinic acetylcholine receptor M5 (Homo sapiens), P08912; CHO-K1 hM5, ACh EC20 PAM; 0% = ACh EC20, 100% = ACh EC100; activation, % at 3 µM; hit rate 0.3% among 360,000; AID 624038, 2012;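 active means activation above the run cutoff, the mean activation of all test compounds plus 3 SD, cut at about 18% in these data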
#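 Assay system: CHO-K1 hM5 cells. Also added: acetylcholine at EC20 concentration, added after compound. Dosing: 3 µM, single dose. Times: compound preincubation 140 s before EC20 acetylcholine addition. Signal: Fluo-8 calcium fluorescence. Measure: % activation relative to EC20 and EC100 ACh responses. Repeats: singlicate, one well per test compound.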
# M4 ag = human M4 muscarinic receptor agonists, primary screen, CHO-K1 cells, Fluo-8 calcium fluorescence. Muscarinic acetylcholine receptor M4 (Homo sapiens), P08173. CHO-K1 hM4/Gqi5; vehicle 0%, full acetylcholine response 100%. activation, % at 3 µM. hit rate 0.14% among 360,000. AID 624127, 2012;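 active means activation above the run mean over all test wells plus 3 SD, cut at about 32% in these data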;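 further: peak over basal fluorescence ratio per well then scaled between controls; 0% = DMSO wells and 100% = acetylcholine at EC100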
# CHRM4 PAM = human M4 muscarinic receptor positive allosteric modulators, primary screen, CHO-K1 cells, Fluo-8 calcium fluorescence. CHO-K1 hM4/Gqi5, ACh EC20; 0% = ACh EC20, 100% = maximal ACh. activation, % at 3 µM. hit rate 0.4% among 360,000;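 active means activation above its plate's cutoff, the mean activation of sample wells plus 3 SD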
# Active calls of the source: *. An excerpt weighted towards active compounds, which were near 1.8% of everything screened.
SMILES,M5 ag,M4 antag,CHRM5 antagonist,CHRM5 PAM,M4 ag,CHRM4 PAM
O=C(O)C1CN2CCC1CC2 (stereo not drawn),36.5*,9.9,-1.2,-10.4,0.9,0.8
C=C(C)Cn1c(=O)n(CC2CS2)c2ccccc21 (stereo not drawn),-1.6,-6.8,8.4,-3.5,0.1,4.2
C=C1C(=O)OC2CC3(C)OC3C3OC3C3=CC(OC3=O)C12 (stereo not drawn),2.6,13.8,-0.2,3.2,0.7,2.3
COc1cccc(C(c2nnnn2-c2ccc3c(c2)OCCO3)N2CCC(n3c(=O)[nH]c4ccccc43)CC2)c1OC (stereo not drawn),29.8*,13.2,14.6,-9.5,23.2,-9.9
CNc1cc(Cl)c2nonc2c1[N+](=O)[O-],-5.5,34.0*,15.2,-7.3,-1.8,-6.2
ClC1=CCC2CN(CCN3CCCCC3)CC2C1 (stereo not drawn),-11.2,-2.5,2.9,-1.6,0.2,-1.3
CC(C)(C)n1nnnc1C(c1cccc2ccccc12)N1CCC2(CC1)C(=O)NCN2c1ccccc1 (stereo not drawn),3.8,-8.9,-5.2,9.2,0.4,4.5
COC(=O)C1=C(c2ccc(S(C)(=O)=O)cc2)C[C@@H]2CC[C@H]1N2C,2.9,-8.7,-2.6,5.0,1.8,0.6
COc1cccc(CNC2CN3CCC2CC3)c1OC (stereo not drawn),-6.0,25.1,59.9*,-24.1,2.2,-11.4
CCCNC(=O)c1c(N)n(Cc2ccc3c(c2)OCO3)c2nc3ccccc3nc12,4.0,3.2,-7.4,6.9,0.5,-2.6
CC12CCC3c4ccc(OP(=O)(N5CC5)N5CC5)cc4CCC3C1CCC2=O (stereo not drawn),-3.3,9.0,23.0,-11.1,1.3,-0.2
CCOc1ccc(-c2c(C)n(-c3ccc(OCC)cc3)c3[n+]2CCCCC3)cc1,-4.3,21.3,34.5*,-30.2,12.2,-37.0
Cc1cc(=O)[nH]c(SCc2nc3ccccc3c(=O)n2-c2ccccc2C)n1,4.6,-10.8,-1.3,6.3,-2.2,7.0
CC(=O)N1Cc2cnnn2-c2ccccc2C1(C)C#N (stereo not drawn),1.4,7.9,10.8,-2.8,-0.5,0.9
CCC(=O)C(CCN1CCOCC1)(c1ccccc1)c1ccccc1,-20.3,7.5,14.9,-3.8,-0.1,-14.8
COC1CC2C=C(C)C=CC=CC(=O)NC(c3ccccc3)CC=CCCC(O)CC(=O)C2=C1O (stereo not drawn),16.4,87.1*,53.8*,-20.0,20.8,-14.1
CCCN1CCC[C@@H](c2cccc(O)c2)C1,-1.1,7.4,-0.7,-3.9,0.4,-3.6
COc1ccc(OC(=O)N(C)C[C@@H]2OCc3cnnn3CCCC(=O)N([C@@H](C)CO)C[C@H]2C)cc1,0.9,-10.0,-8.2,8.2,0.7,6.9
c1ccc(C2CN3CCC2CC3)cc1 (stereo not drawn),-18.2,10.8,6.1,-18.4,0.0,-12.7
NC(Cc1ccccc1)c1nn[nH]n1 (stereo not drawn),-2.2,-2.0,29.6*,-10.9,-0.1,-0.1
O=c1[nH]c(=S)n(CCC2=CCCCC2)c(O)c1C=NCCCn1ccnc1,-8.0,28.5*,9.7,-19.1,-1.4,-19.3
O=c1[nH]c(=O)n(C2CCCCC2)c(O)c1C1NCCc2ccccc21 (stereo not drawn),-0.7,0.2,-2.8,4.1,0.3,-0.2
NCCc1ccc(OCc2ccccc2)c(OCc2ccccc2)c1,9.8,21.2,2.5,15.1,33.7*,8.3
S=C(N1CCCCCC1)N1CC1,-5.0,0.5,2.0,8.1,0.4,1.5
COC(=O)C1=C(c2ccccc2)C[C@@H]2CC[C@H]1N2C(=O)NCc1ccc(F)cc1,-11.0,46.8*,11.5,-18.9,-1.1,-14.3
SMILES,M5 ag,M4 antag,CHRM5 antagonist,CHRM5 PAM,M4 ag,CHRM4 PAM
C/C(Cl)=C/CC1(CN2CCCC2=O)C(=O)NC(=O)NC1=O,-1.2,2.5,-3.2,2.3,0.0,7.7
NC(Cc1ccccc1)Cc1ccccc1,-1.7,-1.6,12.4,3.6,1.7,4.9
Cc1ccccc1CN1CCNCC1,-5.3,-1.6,-9.8,2.9,0.9,1.1
O=C1NCN(c2ccccc2)C12CCN(C(c1ccnc3ccccc13)c1nnnn1C1CCCCC1)CC2 (stereo not drawn),0.8,5.0,0.9,-2.9,0.3,-7.7
CCC1(CC)C(=O)NC(=O)N(CCc2ccccn2)C1=O,-2.3,3.8,11.5,-3.4,0.4,0.2
OC(c1ccccc1)(c1ccccc1)C1CN2CCC1CC2 (stereo not drawn),-11.7,75.0*,99.2*,-22.5,1.2,-21.1
CCC1C2Cc3ccc(O)cc3C1(CC)CCN2C (stereo not drawn),-0.1,2.4,15.3,-9.8,0.6,3.1
COC(=O)C1=C(c2ccc(F)cc2F)C[C@@H]2CC[C@H]1N2C,-11.6,29.1*,21.0,-38.3,1.0,-18.4
Cc1nc2ccc(Br)cc2c(=O)n1-c1ccc([N+](=O)[O-])c(C(F)(F)F)c1,11.4,20.2,31.6*,-26.9,12.3,-11.9
Fc1ccc(C(OCCN2CCCC2)c2ccc(Br)cc2)cc1 (stereo not drawn),-5.1,16.3,37.7*,-17.8,8.8,-34.1
CCC1CN1P(=O)(N1CCCC1)N1CC1CC (stereo not drawn),3.9,-6.2,3.0,-7.4,0.9,-0.6
c1ccc2c(c1)Sc1ccccc1N2CC1CN2CCC1CC2 (stereo not drawn),-1.4,98.1*,98.5*,-18.8,1.1,-15.7
O=C(Cn1cnc2sc3c(c2c1=O)CCCC3)NCCC(=O)N1CCC2(CC1)OCCO2,2.1,4.0,-3.4,4.5,-0.6,-3.4
CSc1cccc(NP2(=O)OCC(C)([N+](=O)[O-])CO2)c1 (stereo not drawn),4.9,0.8,-1.3,1.4,4.5,4.9
COC(=O)C1=CO[C@@H](C)[C@@H]2CN(CCc3c[nH]c4ccccc34)CC[C@H]12,-4.8,25.5,49.5*,-24.4,1.1,-14.1
